From ChEMBL document CHEMBL1152280 (J Med Chem, 2008)
Where a SMILES comes first, the peptide text is derived from it. [ ]: non-standard residue; d: D form. Leu(5,5,5,5',5',5'-F6) = N[C@@H](CC(C(F)(F)F)C(F)(F)F)C(=O)O

Experiments:
[1] = species: Mus musculus; assay: Toxicity in C57BL/6 mouse assessed as effect on body weight after 5 days; assay type: organism-based; conditions: in vivo, 120 h
[2] = Stability in presence of DPP4 assessed as peptide degradation after 24 hrs by HPLC; assay type: ADME
Summary of the method: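 Peptides (10 μM) incubated with DPP IV (20 units/L, activity calibrated on Gly-Pro-p-nitroanilide at 410 nm) in 50 mM Tris·HCl, 1 mM EDTA, pH 7.6, 37 °C, sampled over 200 min and up to 24 h. Samples were quenched in 0.2% TFA and run on C18 RP-HPLC (CH3CN/H2O/0.1% TFA, 230 nm). First-order k was fitted from ln[A] versus time, and fragments were identified by ESI-MS.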

Stability [2]	Structure (SMILES)	Activity [1]
–	CC[C@H](C)[C@H](NC(=O)[C@H](Cc1ccccc1)NC(=O)[C@H](CCC(=O)O)NC(=O)[C@H](CCCCN)NC(=O)[C@H](C)NC(=O)[C@H](C)NC(=O)[C@H](CCC(N)=O)NC(=O)CNC(=O)[C@H](CCC(=O)O)NC(=O)[C@H](CC(C)C)NC(=O)[C@H](Cc1ccc(O)cc1)NC(=O)[C@H](CO)NC(=O)[C@H](CO)NC(=O)[C@@H](NC(=O)[C@H](CC(=O)O)NC(=O)[C@H](CO)NC(=O)[C@@H](NC(=O)[C@H](Cc1ccccc1)NC(=O)[C@@H](NC(=O)CNC(=O)[C@H](CCC(=O)O)NC(=O)[C@H](C)NC(=O)[C@@H](N)Cc1cnc[nH]1)[C@@H](C)O)[C@@H](C)O)C(C)C)C(=O)N[C@@H](C)C(=O)N[C@@H](Cc1c[nH]c2ccccc12)C(=O)N[C@@H](CC(C(F)(F)F)C(F)(F)F)C(=O)N[C@H](C(=O)N[C@@H](CCCCN)C(=O)NCC(=O)N[C@@H](CCCNC(=N)N)C(N)=O)C(C)C	Non-toxic
Stable	CC[C@H](C)[C@H](NC(=O)[C@H](Cc1ccccc1)NC(=O)[C@H](CCC(=O)O)NC(=O)[C@H](CCCCN)NC(=O)[C@H](C)NC(=O)[C@H](C)NC(=O)[C@H](CCC(N)=O)NC(=O)CNC(=O)[C@H](CCC(=O)O)NC(=O)[C@H](CC(C)C)NC(=O)[C@H](Cc1ccc(O)cc1)NC(=O)[C@H](CO)NC(=O)[C@H](CO)NC(=O)[C@@H](NC(=O)[C@H](CC(=O)O)NC(=O)[C@H](CO)NC(=O)[C@@H](NC(=O)[C@H](Cc1ccccc1)NC(=O)[C@@H](NC(=O)CNC(=O)[C@H](CC(C(F)(F)F)C(F)(F)F)NC(=O)[C@H](CC(C(F)(F)F)C(F)(F)F)NC(=O)[C@@H](N)Cc1cnc[nH]1)[C@@H](C)O)[C@@H](C)O)C(C)C)C(=O)N[C@@H](C)C(=O)N[C@@H](Cc1c[nH]c2ccccc12)C(=O)N[C@@H](CC(C)C)C(=O)N[C@H](C(=O)N[C@@H](CCCCN)C(=O)NCC(=O)N[C@@H](CCCNC(=N)N)C(N)=O)C(C)C	Non-toxic
–	CC[C@H](C)[C@H](NC(=O)[C@H](Cc1ccccc1)NC(=O)[C@H](CCC(=O)O)NC(=O)[C@H](CCCCN)NC(=O)[C@H](C)NC(=O)[C@H](C)NC(=O)[C@H](CCC(N)=O)NC(=O)CNC(=O)[C@H](CCC(=O)O)NC(=O)[C@H](CC(C)C)NC(=O)[C@H](Cc1ccc(O)cc1)NC(=O)[C@H](CO)NC(=O)[C@H](CO)NC(=O)[C@@H](NC(=O)[C@H](CC(=O)O)NC(=O)[C@H](CO)NC(=O)[C@@H](NC(=O)[C@H](Cc1ccccc1)NC(=O)[C@@H](NC(=O)[C@H](CC(C(F)(F)F)C(F)(F)F)NC(=O)[C@H](CCC(=O)O)NC(=O)[C@H](C)NC(=O)[C@@H](N)Cc1cnc[nH]1)[C@@H](C)O)[C@@H](C)O)C(C)C)C(=O)N[C@@H](C)C(=O)N[C@@H](Cc1c[nH]c2ccccc12)C(=O)N[C@@H](CC(C)C)C(=O)N[C@H](C(=O)N[C@@H](CCCCN)C(=O)NCC(=O)N[C@@H](CCCN=C(N)N)C(N)=O)C(C)C	Non-toxic
–	CC[C@H](C)[C@H](NC(=O)[C@H](CC(C(F)(F)F)C(F)(F)F)NC(=O)[C@H](CCC(=O)O)NC(=O)[C@H](CCCCN)NC(=O)[C@H](C)NC(=O)[C@H](C)NC(=O)[C@H](CCC(N)=O)NC(=O)CNC(=O)[C@H](CCC(=O)O)NC(=O)[C@H](CC(C)C)NC(=O)[C@H](Cc1ccc(O)cc1)NC(=O)[C@H](CO)NC(=O)[C@H](CO)NC(=O)[C@@H](NC(=O)[C@H](CC(=O)O)NC(=O)[C@H](CO)NC(=O)[C@@H](NC(=O)[C@H](Cc1ccccc1)NC(=O)[C@@H](NC(=O)CNC(=O)[C@H](CCC(=O)O)NC(=O)[C@H](C)NC(=O)[C@@H](N)Cc1cnc[nH]1)[C@@H](C)O)[C@@H](C)O)C(C)C)C(=O)N[C@@H](C)C(=O)N[C@@H](Cc1c[nH]c2ccccc12)C(=O)N[C@@H](CC(C)C)C(=O)N[C@H](C(=O)N[C@@H](CCCCN)C(=O)NCC(=O)N[C@@H](CCCN=C(N)N)C(=O)O)C(C)C	Non-toxic
–	CC(C)C[C@H](NC(=O)[C@H](Cc1ccc(O)cc1)NC(=O)[C@H](CO)NC(=O)[C@H](CO)NC(=O)[C@@H](NC(=O)[C@H](CC(=O)O)NC(=O)[C@H](CO)NC(=O)[C@@H](NC(=O)[C@H](Cc1ccccc1)NC(=O)[C@@H](NC(=O)CNC(=O)[C@H](CCC(=O)O)NC(=O)[C@H](C)NC(=O)[C@@H](N)Cc1cnc[nH]1)[C@@H](C)O)[C@@H](C)O)C(C)C)C(=O)N[C@@H](CCC(=O)O)C(=O)NCC(=O)N[C@@H](CCC(N)=O)C(=O)N[C@@H](C)C(=O)N[C@@H](C)C(=O)N[C@@H](CCCCN)C(=O)N[C@@H](CCC(=O)O)C(=O)N[C@@H](Cc1ccccc1)C(=O)N[C@@H](CC(C(F)(F)F)C(F)(F)F)C(=O)N[C@@H](C)C(=O)N[C@@H](Cc1c[nH]c2ccccc12)C(=O)N[C@@H](CC(C)C)C(=O)N[C@H](C(=O)N[C@@H](CCCCN)C(=O)NCC(=O)N[C@@H](CCCNC(=N)N)C(N)=O)C(C)C	Non-toxic
Stable	CC[C@H](C)[C@H](NC(=O)[C@H](Cc1ccccc1)NC(=O)[C@H](CCC(=O)O)NC(=O)[C@H](CCCCN)NC(=O)[C@H](C)NC(=O)[C@H](C)NC(=O)[C@H](CCC(N)=O)NC(=O)CNC(=O)[C@H](CCC(=O)O)NC(=O)[C@H](CC(C)C)NC(=O)[C@H](Cc1ccc(O)cc1)NC(=O)[C@H](CO)NC(=O)[C@H](CO)NC(=O)[C@@H](NC(=O)[C@H](CC(=O)O)NC(=O)[C@H](CO)NC(=O)[C@@H](NC(=O)[C@H](Cc1ccccc1)NC(=O)[C@@H](NC(=O)CNC(=O)[C@H](CCC(=O)O)NC(=O)[C@H](CC(C(F)(F)F)C(F)(F)F)NC(=O)[C@@H](N)Cc1cnc[nH]1)[C@@H](C)O)[C@@H](C)O)C(C)C)C(=O)N[C@@H](C)C(=O)N[C@@H](Cc1c[nH]c2ccccc12)C(=O)N[C@@H](CC(C)C)C(=O)N[C@H](C(=O)N[C@@H](CCCCN)C(=O)NCC(=O)N[C@@H](CCCNC(=N)N)C(N)=O)C(C)C	Non-toxic
–	CC[C@H](C)[C@H](NC(=O)[C@H](Cc1ccccc1)NC(=O)[C@H](CCC(=O)O)NC(=O)[C@H](CCCCN)NC(=O)[C@H](C)NC(=O)[C@H](C)NC(=O)[C@H](CCC(N)=O)NC(=O)CNC(=O)[C@H](CCC(=O)O)NC(=O)CNC(=O)[C@H](CC(C)C)NC(=O)[C@H](Cc1ccc(O)cc1)NC(=O)[C@H](CO)NC(=O)[C@H](CO)NC(=O)[C@@H](NC(=O)[C@H](CC(=O)O)NC(=O)[C@H](CO)NC(=O)[C@@H](NC(=O)[C@H](Cc1ccccc1)NC(=O)[C@@H](NC(=O)CNC(=O)[C@H](CC(C(F)(F)F)C(F)(F)F)NC(=O)[C@H](C)NC(=O)[C@@H](N)Cc1cnc[nH]1)[C@@H](C)O)[C@@H](C)O)C(C)C)C(=O)N[C@@H](C)C(=O)N[C@@H](Cc1c[nH]c2ccccc12)C(=O)N[C@@H](CC(C)C)C(=O)N[C@H](C(=O)N[C@@H](CCCCN)C(=O)NCC(=O)N[C@@H](CCCNC(=N)N)C(N)=O)C(C)C (H-HA[Leu(5,5,5,5',5',5'-F6)]GTFTSDVSSYLGEGQAAKEFIAWLVKGR-NH2)	Non-toxic
